NPY1 pot ag: potentiators or agonists of human neuropeptide Y receptor Y1; 220,000 compounds, 0.37% hits; P25929; AID 1304; NPY-Y1 expressing cells, potentiator/agonist activation; activation, % at 3.6 µM; in the data active = activation above about 33%, passing the limit was not always enough;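 also: cells stimulated with NPY at EC10 then isoproterenol at EC100; 0% = low agonist plus stimulus and 100% = saturating agonist plus stimulus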
Target sequence (P25929 whole entry, looked up): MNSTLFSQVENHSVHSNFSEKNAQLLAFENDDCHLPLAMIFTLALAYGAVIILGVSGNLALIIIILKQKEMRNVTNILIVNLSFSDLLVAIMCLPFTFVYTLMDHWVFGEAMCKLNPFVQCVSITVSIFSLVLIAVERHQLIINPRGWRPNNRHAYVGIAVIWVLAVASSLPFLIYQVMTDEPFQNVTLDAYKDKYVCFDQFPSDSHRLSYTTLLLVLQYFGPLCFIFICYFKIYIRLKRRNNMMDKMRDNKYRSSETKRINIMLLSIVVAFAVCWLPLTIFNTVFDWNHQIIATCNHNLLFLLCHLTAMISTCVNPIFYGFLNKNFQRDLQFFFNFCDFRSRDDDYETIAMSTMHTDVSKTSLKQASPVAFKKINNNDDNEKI
NPY2 pot ag: potentiates or activates human NPY-Y2 receptor; 220,000 compounds, 0.45% hits; activation, % at 3.6 µM; cells expressing NPY-Y2, potentiator/agonist read-out; in the data active = activation above about 27%;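 also: cells stimulated with NPY near EC25 plus isoproterenol at EC100; 0% = vehicle plus submaximal agonist and 100% = vehicle plus saturating agonist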
NPY-Y2 antag: NPY-Y2 (human) receptor antagonism; inhibition, % at 2.7 µM; 140,000 compounds, 0.99% hits; NPY-Y2 expressing cells, antagonist mode; P49146; in the data active = inhibition above about 17%;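 also: 0% = vehicle with agonist challenge and 100% = reference antagonist with challenge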
NPY-Y1 antag: NPY-Y1 (human) receptor antagonism. 200,000 compounds, 1% hits. AID 1040. inhibition, % at 3.6 µM. HEK293-CNG Y1 cells, membrane potential fluorescence; NPY at EC95, then isoproterenol;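 active = inhibition above the campaign mean inhibition of all tested compounds plus 3 SD, cut at about 20% in these data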;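 also: 0% = DMSO wells given NPY plus isoproterenol and 100% = isoproterenol alone without NPY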
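Material: Y1- and CNG-channel-expressing HEK293 cells / Probe or stimulus: NPY 25 nM then isoproterenol 1 µM plus Ro 20-1724 25 µM / Doses: 3.6 µM single dose, DMSO 0.4% / Schedule: compound incubation 1 h at room temperature, readout 45 min post-stimulation / Signal: membrane potential fluorescence / Benchmarks: isoproterenol-only wells as full block versus NPY-plus-isoproterenol wells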
Starred values were filed as active, the others as inactive; x = no result shown; ! = a repeat was not active. Compounds with a hit are over-represented: about 1.9% of the library has one in this group of screens.

SMILES | NPY1 pot ag | NPY2 pot ag | NPY-Y2 antag | NPY-Y1 antag
Cc1ccccc1OCC(O)CN1CCCCC1 (centres undefined) | 89* | 64* | x | -12
O=C(c1cc2c(s1)-c1ccccc1OC2)N1CCCC1 | 42* | 31* | 4 | 4
c1ccc2c(N3CCCCC3)nc(N3CCCC3)nc2c1 | -53 | -29 | 32* | 56*
N#Cc1cnc(NN)nc1 | 4 | 6 | x | 4
CCc1ccccc1NC(=O)CN1C(=O)C2CCCN2c2ncc(Cl)cc21 (centres undefined) | -7 | -33 | 23* | 33*
Cc1cccc2c1NC(=O)C2(c1ccc(O)cc1)c1ccc(O)cc1 | -39 | -14 | 114* | 116*
CCOC(=O)C1CCCN(C(=O)c2ccc3c(c2)N(Cc2ccccc2)C(=O)c2ccccc2S3=O)C1 (centres undefined) | -5 | -4 | x | -4
O=C1C(Nc2ccc(O)cc2)=C/C(=N/S(=O)(=O)c2cccs2)c2ccccc21 | 70* | 68* | x | -21
CCCCCOc1ccc(Br)cc1CSC(=N)N | -99 | -3 | 35* | 46*
CCOc1ccc(Oc2c(/C=N/NC(N)=O)c(C)nn2-c2ccccc2)cc1 | -49 | -19 | 4 | 14
N#C/C(=C\c1cn(CCOc2ccccc2)c2ccccc12)C(=O)NCc1cccs1 | -12 | 2 | 8 | -5
Nc1nonc1-n1nnc(C(=O)N/N=C/c2ccccc2Cl)c1COc1ccc(F)cc1 | -1 | 6 | x | x
Cc1cc2c(OCC(O)CNC(C)(C)C)cccc2[nH]1 (centres undefined) | 111* | 105* | 3 | -19
CCN1/C(=C/C=C/c2oc3ccc(-c4ccccc4)cc3[n+]2CC)Oc2ccc(-c3ccccc3)cc21 | -31 | 3 | x | 22*
Cc1n[nH]c(=S)n1/N=C/c1ccccc1OCc1ccc(Cl)cc1 | -39 | -21 | 88* | 28*
CC(C)(C)NCC(O)CON=C1c2ccccc2-c2ccccc21 (centres undefined) | 104* | 100* | x | -5
CNCc1ccccc1OCC(=O)Nc1ccccc1OC | 105* | 37* | 6 | -1
CC1CC(C)CN(CCOc2ccccc2-c2ccccc2)C1 (centres undefined) | -23 | -9 | 30* | 34*
N#CCc1cnc2ccccc2n1 | 10 | 0 | x | x
COc1ccccc1-c1ccc(SCC(=O)NCCc2ccccc2)nn1 | -12 | -1 | x | 1
CCCn1nnnc1NC(=O)COc1ccc(Cl)c(C)c1 | -31 | -10 | 5 | 8
O=c1c2c3c(sc2nc(N2CCNCC2)n1CCc1ccccc1)CCCCC3 | -7 | -11 | x | x
CCOC(=O)c1c(CSCc2ccccc2)oc2ccc(O)c(CN(C)C)c12 | 20 | -21 | x | x
CCC(C)C1C(C#N)=C(N)Oc2n[nH]c(C)c21 (centres undefined) | 9 | 11 | 0 | -3
COc1ccc(-c2cc3cc(OC)c(OC)cc3c(C)n2)cc1 | -3 | -6 | x | x
SMILES | NPY1 pot ag | NPY2 pot ag | NPY-Y2 antag | NPY-Y1 antag
CCOC(=O)COc1ccc2c3c(c(=O)oc2c1C)CCC3 | -32 | 0 | 4 | 4
Cn1c(=O)c(C#N)c(-c2ccc(F)cc2)c2cc(C(=O)c3cc(Cl)cc(Cl)c3O)cnc21 | 58* | 92* | x | x
CC1(C)C([N+](=O)[O-])C(c2ccc(F)cc2)NC(c2ccc(F)cc2)C1[N+](=O)[O-] (centres undefined) | -9 | -14 | x | x
CCn1c(SCC(=O)N2CCN(c3cccc(Cl)c3)CC2)nc2ccccc2c1=O | -35 | -9 | 24* | 24*
CCCN(CCC)C(=O)CSc1nc2ccccc2c(=O)n1C1CCCC1 | -22 | 9 | 25* | 29*
Cc1cc(C)n(-c2nc(SCC(=O)O)c3c4c(sc3n2)COC(C)(C)C4)n1 | -7 | -2 | x | x
CCC(C)(C)NC(=O)Cc1ccc(Cl)cc1 | 10 | 1 | x | -1
CCOC(=O)c1c(C)[nH]c(C(=O)C(C)Sc2ccc(Cl)cc2)c1C (centres undefined) | -32 | -26 | 34* | 84*
NNC(=O)C1=NOC2COC3(CCN(c4ncccn4)CC3)OCC12 (centres undefined) | 0 | -2 | x | 1
COc1ccc(C2=Nn3c(nnc3C3CCCCC3)SC2)cc1OC | -68 | -22 | 58* | 27*
Cc1cccc(Oc2nc(CN3CCOCC3)nc3sc4c(c23)CCCC4)c1 | -22 | -3 | 29* | 20*
O=C(O)c1cc(/C=C/c2ccc(N3CCOCC3)cc2)nc2ccccc12 | -4 | 17 | x | 8
Cc1cc(C)cc(NC(=S)NCc2ccc3c(c2)OCO3)c1 | -78 | -52 | 14 | 30*
CCn1ccnc1[C@@H]1C[C@H]2CN(c3ccccc3OC)C(=O)[C@]23CCCN13 | -7 | -3 | x | -7
COC(=O)CNC(c1ccccc1)c1cc(C)ccc1NC(=O)CNC(=O)OCc1ccccc1 (centres undefined) | -34 | -22 | 38* | 29*
COc1cccc(NC(=O)c2ccc(NCCCN3CCC(C)CC3)c([N+](=O)[O-])c2)c1 | 18 | 14 | x | 0
COc1cccc(N2C(=O)/C(=C\c3cccs3)NC2=S)c1 | 48* | 69* | x | -3
CCOC(=O)C1CCCN(C(=O)c2cnn3c(C(F)(F)F)cc(-c4ccccc4)nc23)C1 (centres undefined) | -53 | -24 | 19* | 22*
Cc1cc2c(cc(C(=O)N3CCC(C(=O)N4CCCC4)CC3)n2Cc2c(F)cccc2Cl)o1 | -2 | -13 | 21* | 26*
COc1ccc(-c2noc(C(=O)NCc3ccccc3Cl)n2)cc1OC | -10 | -6 | x | 25*
Cc1c(Cl)cccc1NC(=O)COC(=O)c1c2c(nc3ccccc13)CCN(Cc1ccccc1)C2 | -32 | -2 | 12 | 8
CCc1cccc2c(C(=O)CN3C(=O)NC(C)(c4cccc5ccccc45)C3=O)c[nH]c12 (centres undefined) | 43* | 37* | x | -13
COc1ccc(-c2csc3nc(C)nc(N4CCC(C)CC4)c23)cc1OC | -29 | -19 | x | 21*
Cn1cnnc1SCc1ccccc1Br | 108* | 80* | -1 | -3
COc1ccccc1CNc1cc(CSc2ccc(Cl)cc2)nc(C)n1 | -4 | 3 | 17 | 12
SMILES | NPY1 pot ag | NPY2 pot ag | NPY-Y2 antag | NPY-Y1 antag
Oc1ccc(CCc2n[nH]c(=S)n2-c2ccc(F)cc2)cc1 | 13 | 4 | x | x
CCCCn1c(=N)n(CC(O)COc2ccccc2)c2ccccc21 (centres undefined) | -58 | -60 | 26* | 34*
CC(C)(C)Sc1ccccc1S(=O)(=O)C(C)(C)C | -7 | -6 | x | x
COc1ccc(Cl)cc1NC(=S)NNC(=O)C1(C)CC1(Cl)Cl (centres undefined) | -26 | -20 | x | 7
CCOC(=O)Cn1c(=O)oc2cc(S(=O)(=O)NC(C)(C)CC)ccc21 | 12 | 5 | x | x
O=C(Nc1ccc(Oc2cccc(C(F)(F)F)c2)nc1)c1cccs1 | 3 | 7 | x | x
